According to ChEMBL document CHEMBL1806488, “Design, synthesis and biological evaluation of 2'-deoxy-2',2'-difluoro-5-halouridine phosphoramidate ProTides” (Bioorg Med Chem, 2011):

Legend:
Human betaherpesvirus 5 [1] = assay: Antiviral activity against Human cytomegalovirus Davis infected in human HEL cells assessed as reduction in the virus plaque formation; type: functional, organism-based; conditions: Human betaherpesvirus 5, Davis
How it was run: (§1)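 HEL cells were infected with 100 PFU of HCMV (AD-169 or Davis) in the presence of compound.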

[2] = Cytotoxicity against cat CRFK cells by colorimetric formazan-based MTS assay; type: cell-based, Felis catus
HEL = assay: Cytotoxicity against human HEL cells by colorimetric formazan-based MTS assay; type: cell-based
Human alphaherpesvirus 3 [3] = assay: Antiviral activity against thymidine kinase-deficient Varicella-zoster virus 07-1 infected in human HEL cells assessed as reduction in the virus plaque formation; type: functional, organism-based; conditions: Human alphaherpesvirus 3, 07-1, HEL
[4] = Inhibition of Varicella-zoster virus thymidine kinase-mediated phosphorylation of [methyl-3H]dThd at 1 uM after 30 mins by scintillation counting; design: species or system Human alphaherpesvirus 3
Human betaherpesvirus 5 [5] = assay: Antiviral activity against Human cytomegalovirus AD-169 infected in human HEL cells assessed as reduction in the virus plaque formation; type: functional, organism-based; conditions: Human betaherpesvirus 5, AD169, HEL; how it was run: as §1
Vaccinia virus = assay: Antiviral activity against Vaccinia virus infected in human HEL cells assessed as inhibition of virus-induced cytopathic effect after 4 days by microscopic analysis; type: functional, organism-based; conditions: Orthopoxvirus vaccinia, 96 h
Human alphaherpesvirus 2 = assay: Antiviral activity against Herpes simplex virus-2 G infected in human HEL cells assessed as inhibition of virus-induced cytopathic effect after 4 days by microscopic analysis; type: functional, organism-based; conditions: Human alphaherpesvirus 2, strain G, 96 h
How it was run: (§2)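 Confluent monolayers (CRFK for feline herpes virus; HEL for HSV-2 G) were inoculated with 100 CCID50 of virus in the presence of compound at 200, 40, 8, … μM. Cytopathicity was scored once it was complete in untreated infected controls.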

Human alphaherpesvirus 3 [6] = assay: Antiviral activity against Varicella-zoster virus OKA expressing thymidine kinase infected in human HEL cells assessed as reduction in the virus plaque formation; type: functional, cell-based; conditions: Human alphaherpesvirus 3, strain Oka vaccine
FM3A = assay: Antiproliferation activity against mouse FM3A cells after 2 days by coulter counter; type: cell-based; conditions: 48 h
How it was run: (§3)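 L1210, FM3A, CEM or HeLa cells at 300,000–500,000 cells/mL were mixed 1:1 with compound dilutions. Incubation at 37 °C lasted 2 days (L1210, FM3A) or 3 days (CEM, HeLa), after which cells were counted with a Coulter counter.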

Human alphaherpesvirus 3 [7] = assay: Antiviral activity against thymidine kinase-deficient Varicella-zoster virus YS/R infected in human HEL cells assessed as reduction in the virus plaque formation; type: functional, organism-based; conditions: Human alphaherpesvirus 3, YS/R
L1210 = assay: Antiproliferation activity against mouse L1210 cells after 2 days by coulter counter; type: cell-based; conditions: L1210, 48 h; how it was run: as §3
Human alphaherpesvirus 3 [8] = assay: Antiviral activity against Varicella-zoster virus YS expressing thymidine kinase infected in human HEL cells assessed as reduction in the virus plaque formation; type: functional, organism-based; conditions: Human alphaherpesvirus 3, YS
[9] = Cytotoxicity against human HEL cells assessed as alteration of normal cell morphology by microscopic analysis; type: cell-based
How it was run: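 Uninfected HEL cells were examined under the microscope. The minimum cytotoxic concentration is the lowest concentration causing a detectable alteration of normal cell morphology.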

Felid alphaherpesvirus 1 = assay: Antiviral activity against Feline herpesvirus infected in cat CRFK cells assessed as inhibition of virus-induced cytopathic effect after 4 days by microscopic analysis; type: functional, organism-based; conditions: Felid alphaherpesvirus 1, CRFK, 96 h; how it was run: as §2
Human alphaherpesvirus 1 [10] = assay: Antiviral activity against acyclovir-resistant TK-deficient Herpes simplex virus-1 KOS infected in human HEL cells assessed as inhibition of virus-induced cytopathic effect after 4 days by microscopic analysis; type: functional, organism-based; conditions: Human alphaherpesvirus 1, KOS, 96 h
CCRF-CEM = assay: Antiproliferation activity against human CEM cells after 3 days by coulter counter; type: cell-based; conditions: 72 h; how it was run: as §3
Thymidine kinase [11] = molecular target: T1, Thymidine kinase (Feline herpesvirus 1, UniProt P13159); assay: Inhibition of Feline herpesvirus thymidine kinase assessed as phosphorylation of 1 uM [methyl-3H]dThd after 30 mins by scintillation counting; design: species or system Felid alphaherpesvirus 1
T1 sequence (P13159 whole entry): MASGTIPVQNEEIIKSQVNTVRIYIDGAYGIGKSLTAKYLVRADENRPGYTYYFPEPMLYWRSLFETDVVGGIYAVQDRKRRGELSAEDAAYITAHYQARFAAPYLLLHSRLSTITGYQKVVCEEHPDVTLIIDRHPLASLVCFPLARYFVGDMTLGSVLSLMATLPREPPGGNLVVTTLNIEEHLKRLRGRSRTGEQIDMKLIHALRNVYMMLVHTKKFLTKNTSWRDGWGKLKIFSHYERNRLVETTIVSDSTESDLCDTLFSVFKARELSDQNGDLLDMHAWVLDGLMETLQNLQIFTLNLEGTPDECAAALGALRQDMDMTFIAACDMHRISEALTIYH

HeLa = assay: Antiproliferation activity against human HeLa cells after 3 days by coulter counter; type: cell-based; conditions: 72 h; how it was run: as §3
Thymidine kinase [12] = molecular target: T2, Thymidine kinase (Human alphaherpesvirus 1, UniProt Q9QNF7); assay: Inhibition of Herpes simplex virus-1 thymidine kinase-mediated phosphorylation of [methyl-3H]dThd at 1 uM after 30 mins by scintillation counting
T2 sequence (Q9QNF7 whole entry): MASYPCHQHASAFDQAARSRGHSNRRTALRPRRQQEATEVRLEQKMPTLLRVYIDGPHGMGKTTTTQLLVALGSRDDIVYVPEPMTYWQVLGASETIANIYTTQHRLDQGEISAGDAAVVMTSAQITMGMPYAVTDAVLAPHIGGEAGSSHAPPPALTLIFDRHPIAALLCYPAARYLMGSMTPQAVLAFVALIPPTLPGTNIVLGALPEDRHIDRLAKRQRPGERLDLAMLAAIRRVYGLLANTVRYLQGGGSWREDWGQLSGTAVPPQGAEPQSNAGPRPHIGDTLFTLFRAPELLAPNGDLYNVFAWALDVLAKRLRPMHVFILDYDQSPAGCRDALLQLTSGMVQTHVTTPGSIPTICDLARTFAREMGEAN

Human alphaherpesvirus 1 [13] = assay: Antiviral activity against Herpes simplex virus 1 KOS infected in human HEL cells assessed as inhibition of virus-induced cytopathic effect after 4 days by microscopic analysis; type: functional, organism-based; conditions: Human alphaherpesvirus 1, KOS, 96 h

SMILES | EC50 (Human betaherpesvirus 5 [1]) | CC50 ([2]; crfk) | CC50 (HEL) | EC50 (Human alphaherpesvirus 3 [3]) | EC50 (Human betaherpesvirus 5 [5]) | EC50 (Vaccinia virus) | EC50 (Human alphaherpesvirus 2) | EC50 (Human alphaherpesvirus 3 [6]) | IC50 (FM3A) | IC50 (L1210) | MCC [9] | EC50 (Felid alphaherpesvirus 1) | EC50 (Human alphaherpesvirus 1 [10]) | IC50 (CCRF-CEM) | IC50 (HeLa) | EC50 (Human alphaherpesvirus 1 [13]) | other results
Cc1cn([C@@H]2O[C@H](CO)[C@@H](O)C2(F)F)c(=O)[nH]c1=O | > 50 µM | > 100 µM | 100 µM | > 50 µM | > 50 µM | ≥ 100 µM | 39 µM | 5.8 µM | > 500 µM | > 500 µM | > 50 µM | > 100 µM | 20 µM | > 500 µM | > 500 µM | 12 µM | IC50 [4]: 21 µM; EC50 (Human alphaherpesvirus 3 [7]): > 50 µM; EC50 (Human alphaherpesvirus 3 [8]): 10 µM; IC50 (Thymidine kinase [11]): 85 µM; IC50 (Thymidine kinase [12]): 2.8 µM
C[C@H](NP(=O)(OC[C@H]1O[C@@H](n2cc(I)c(=O)[nH]c2=O)C(F)(F)[C@@H]1O)Oc1ccccc1)C(=O)OCc1ccccc1 (stereo partly drawn) | – | ≥ 70 µM | – | – | – | 58 µM | 50 µM | – | – | – | > 100 µM | 4.4 µM | ≥ 100 µM | – | – | 27 µM | –
COC(=O)[C@H](C)NP(=O)(OC[C@H]1O[C@@H](n2cc(I)c(=O)[nH]c2=O)C(F)(F)[C@@H]1O)Oc1ccccc1 (stereo partly drawn) | > 50 µM | > 100 µM | 51 µM | > 50 µM | > 50 µM | > 100 µM | > 100 µM | > 50 µM | 258 µM | 226 µM | > 50 µM | 28 µM | > 100 µM | 176 µM | 126 µM | > 100 µM | –
C[C@H](NP(=O)(OC[C@H]1O[C@@H](n2cc(I)c(=O)[nH]c2=O)C(F)(F)[C@@H]1O)Oc1cccc2ccccc12)C(=O)OCc1ccccc1 (stereo partly drawn) | > 50 µM | 36 µM | 49 µM | 37 µM | > 50 µM | > 20 µM | > 20 µM | 8.5 µM | – | 23 µM | > 50 µM | > 20 µM | > 20 µM | 21 µM | 29 µM | > 20 µM | –
COC(=O)[C@H](C)NP(=O)(OC[C@H]1O[C@@H](n2cc(I)c(=O)[nH]c2=O)C(F)(F)[C@@H]1O)Oc1cccc2ccccc12 (stereo partly drawn) | > 50 µM | 92 µM | ≥ 100 µM | > 50 µM | > 50 µM | > 100 µM | > 100 µM | 25 µM | 46 µM | 134 µM | > 50 µM | > 20 µM | > 100 µM | 60 µM | 133 µM | > 100 µM | EC50 (Human alphaherpesvirus 3 [7]): > 50 µM; EC50 (Human alphaherpesvirus 3 [8]): 29 µM
C[C@H](NP(=O)(OC[C@H]1O[C@@H](n2cc(Br)c(=O)[nH]c2=O)C(F)(F)[C@@H]1O)Oc1ccccc1)C(=O)OCc1ccccc1 (stereo partly drawn) | > 50 µM | > 100 µM | ≥ 50 µM | > 50 µM | > 50 µM | > 100 µM | > 100 µM | 39 µM | 91 µM | 50 µM | > 50 µM | 11.6 µM | > 100 µM | 104 µM | 148 µM | > 100 µM | –
C[C@H](NP(=O)(OC[C@H]1O[C@@H](n2cc(Cl)c(=O)[nH]c2=O)C(F)(F)[C@@H]1O)Oc1ccccc1)C(=O)OCc1ccccc1 (stereo partly drawn) | > 50 µM | > 100 µM | ≥ 100 µM | > 50 µM | > 50 µM | > 100 µM | > 100 µM | > 50 µM | 226 µM | 175 µM | > 50 µM | > 100 µM | > 100 µM | 196 µM | 200 µM | > 100 µM | –
Nc1nc2c(ncn2COCCO)c(=O)[nH]1 [ACYCLOVIR] | – | – | > 400 µM | – | – | > 250 µM | – | – | – | – | > 250 µM | 1 µM | – | – | – | – | CC50 ([2]; CRFK cells): > 100 µM
O=c1[nH]c(=O)n([C@H]2C[C@H](O)[C@@H](CO)O2)cc1/C=C/Br [BRIVUDINE] | – | > 100 µM | 512 µM | ≥ 60 µM | – | 10 µM | – | 0.03 µM | – | – | ≥ 250 µM | 30 µM | – | – | – | – | EC50 (Human alphaherpesvirus 3 [7]): > 150 µM
Nc1ccn(C[C@@H](CO)OCP(=O)(O)O)c(=O)n1 [CIDOFOVIR] | – | – | – | – | – | 10 µM | – | – | – | – | > 250 µM | 1.3 µM | – | – | – | – | CC50 ([2]; CRFK cells): > 100 µM
Nc1nc2c(ncn2COC(CO)CO)c(=O)[nH]1 [GANCICLOVIR] | – | – | – | – | – | > 100 µM | – | – | – | – | > 100 µM | – | – | – | – | – | –
